Here are results for five molecules from ChEMBL document CHEMBL4354804, “Discovery of a New Isoxazole-3-hydroxamate-Based Histone Deacetylase 6 Inhibitor SS-208 with Antitumor Activity in Syngeneic Melanoma Mouse Models” (J Med Chem, 2019).

A value given as a limit tells only on which side of the number the result lay.

A short description of series [1]: Induction of apoptosis in mouse SM1 cells at 100 nM by caspase3/7 reagent based luminescence assay. It counts as cell-based. The note with it: 0.1 µM. The gist of the method:
(§1)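 SM1 cells treated with HDAC inhibitors, with pan-HDACi and assay controls on every plate. ApoTox-Glo triplex readout: viability fluorescence 400Ex/505Em, cytotoxicity fluorescence 485Ex/520Em, then caspase 3/7 reagent read by luminescence for apoptosis.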

A short description of series [2]: Cytotoxicity against mouse SM1 cells at 100 nM by ApoTox-Glo triplex assay. It counts as cell-based. The note with it: 0.1 µM. The gist of the method: as §1
Series [3] is described as follows: Half life in mouse liver microsomes in presence of NADPH. It counts as ADME, Microsome. The gist of the method: (§2)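 Liver microsomal stability in mouse and human microsomes with NADPH; half-life in minutes.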
For series [4], the species on record is Homo sapiens. As to the kind of experiment: Selectivity index, ratio of IC50 for recombinant full length C-terminal His/FLAG tagged human HDAC1 (1 to 482 residues) expressed in baculovirus infected sf9 insect cells using p53 (379 to 382 residues) derived fluorogenic peptide RHKKAc as substrate preincubated for 5 to 10 mins followed by ….
The subject of series [5] is Salmonella typhimurium. As to the kind of experiment: Genotoxicity against Salmonella Typhimurium TA97A assessed as revertant colonies at 0.075 to 250 ug/well by Ames test. It counts as toxicity, organism-based. To be noted: salmonella enterica subsp. enterica serovar typhimurium. (In general: In the Ames test, an excess of revertant colonies over the control signals mutagenicity.)

The nature of series [6]: Half life in human liver microsomes in presence of NADPH. It counts as ADME, Microsome. Summed up:
as §2
A general note: Liver microsomes are vesicles of endoplasmic reticulum, rich in cytochrome P450 enzymes.

Series [7] concerns Salmonella typhimurium. Description: Genotoxicity against Salmonella Typhimurium TA1537 assessed as revertant colonies at 0.075 to 250 ug/well by Ames test. It counts as toxicity, organism-based. To be noted: salmonella enterica subsp. enterica serovar typhimurium.
The subject of series [8] is Salmonella typhimurium. Description: Genotoxicity against Salmonella Typhimurium TA97A assessed as revertant colonies at 0.075 to 250 ug/well in presence of mammalian microsomal enzyme S9 mix by Ames test. It counts as toxicity, organism-based. To be noted: salmonella enterica subsp. enterica serovar typhimurium.
For series [9], the system named is Salmonella typhimurium. As to the kind of experiment: Genotoxicity against Salmonella Typhimurium TA1537 assessed as revertant colonies at 0.075 to 250 ug/well in presence of mammalian microsomal enzyme S9 mix by Ames test. It counts as toxicity, organism-based. The note with it: salmonella enterica subsp. enterica serovar typhimurium.
The target of series [10] is T1, Protein deacetylase HDAC6 (Homo sapiens, UniProt Q9UBN7).
T1 sequence (Q9UBN7 whole entry): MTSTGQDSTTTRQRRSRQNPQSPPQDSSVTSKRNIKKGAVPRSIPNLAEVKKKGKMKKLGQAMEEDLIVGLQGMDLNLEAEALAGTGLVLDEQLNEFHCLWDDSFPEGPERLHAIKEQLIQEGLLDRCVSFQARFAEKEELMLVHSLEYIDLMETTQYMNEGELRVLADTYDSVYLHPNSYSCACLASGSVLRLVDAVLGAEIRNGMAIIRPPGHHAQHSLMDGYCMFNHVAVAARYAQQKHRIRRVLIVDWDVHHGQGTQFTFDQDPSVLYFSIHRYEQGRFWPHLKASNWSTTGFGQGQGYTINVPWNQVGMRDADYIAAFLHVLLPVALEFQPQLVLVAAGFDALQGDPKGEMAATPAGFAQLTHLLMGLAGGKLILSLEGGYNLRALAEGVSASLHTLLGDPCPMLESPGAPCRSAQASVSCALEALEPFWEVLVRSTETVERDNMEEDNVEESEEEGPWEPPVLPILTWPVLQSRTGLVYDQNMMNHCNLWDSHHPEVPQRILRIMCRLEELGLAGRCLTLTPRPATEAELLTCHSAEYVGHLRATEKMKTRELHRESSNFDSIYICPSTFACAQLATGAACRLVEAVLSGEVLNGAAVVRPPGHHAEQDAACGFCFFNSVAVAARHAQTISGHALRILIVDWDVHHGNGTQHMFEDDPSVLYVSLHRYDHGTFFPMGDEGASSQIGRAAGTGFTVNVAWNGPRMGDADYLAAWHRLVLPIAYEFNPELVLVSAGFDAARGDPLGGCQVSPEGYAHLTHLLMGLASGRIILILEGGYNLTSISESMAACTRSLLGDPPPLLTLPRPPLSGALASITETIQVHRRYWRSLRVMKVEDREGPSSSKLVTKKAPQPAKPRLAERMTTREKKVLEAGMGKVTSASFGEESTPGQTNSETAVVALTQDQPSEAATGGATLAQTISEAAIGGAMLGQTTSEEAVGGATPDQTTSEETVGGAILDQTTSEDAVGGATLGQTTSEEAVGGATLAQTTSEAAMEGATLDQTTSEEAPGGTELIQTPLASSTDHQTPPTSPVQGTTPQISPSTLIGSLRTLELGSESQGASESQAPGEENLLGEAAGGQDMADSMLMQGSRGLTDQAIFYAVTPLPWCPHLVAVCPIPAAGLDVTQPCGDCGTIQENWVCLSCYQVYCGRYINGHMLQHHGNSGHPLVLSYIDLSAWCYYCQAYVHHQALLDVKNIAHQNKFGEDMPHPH
As to the kind of experiment: Inhibition of human recombinant HDAC6 using fluorogenic substrate incubated for 30 mins by fluorescence assay.

Series [11] is filed under the species Homo sapiens. Description: Selectivity index, ratio of IC50 for inhibition of human recombinant HDAC1 using fluorogenic substrate incubated for 15 mins by fluorescence assay to IC50 for inhibition of human recombinant HDAC6 using fluorogenic substrate incubated for 30 mins by fluorescence assay.
Series [12] concerns the target T2, Histone deacetylase 1 (Homo sapiens, UniProt Q13547). As to the kind of experiment: Inhibition of human recombinant HDAC1 using fluorogenic substrate incubated for 15 mins by fluorescence assay.
For series [13], the target named is T2, Histone deacetylase 1. Description: Inhibition of human recombinant HDAC1 using fluorogenic HDAC substrate by fluorescence assay. Summed up: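 Human full-length recombinant HDAC1 expressed in Sf9 cells via baculovirus. Substrate was the fluorogenic acetylated p53 379-382 peptide RHKKAc (50 µM) in pH 8.0 Tris buffer with NaCl, KCl, MgCl2, BSA and 1% DMSO final. Enzyme and compound were preincubated 5-10 min, then reacted 2 h at 30 °C. Developer plus TSA stopped the reaction; endpoint fluorescence was read.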

Series [14] concerns the target T2, Histone deacetylase 1. As to the kind of experiment: Inhibition of recombinant human HDAC1 expressed in HEK293T/17 cells using Ac-GAK(Ac)-AMC as substrate preincubated for 10 mins followed by substrate addition and measured after 30 mins by fluorescence-based assay. Summed up: (§3)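 Human HDACs expressed as Strep-tagged fusions in transiently transfected HEK293/T17 cells, purified by Strep-Tactin. Substrate at 10 µM: Ac-GAK(Ac)-AMC for HDAC1/6, Boc-Lys(TFA)-AMC for the others. Reaction 30 min at 37 °C, trypsin stop, fluorescence 365/440 nm. 10-point 3-fold series from 100 µM, mean of two experiments.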

Series [15] deals with Histone deacetylase 4 (Homo sapiens, UniProt P56524). As to the kind of experiment: Inhibition of recombinant human HDAC4 expressed in HEK293T/17 cells using Boc-Lys(TFA)-AMC as substrate preincubated for 10 mins followed by substrate addition and measured after 30 mins by fluorescence-based assay. The gist of the method: as §3
Chain of Histone deacetylase 4 (P56524 whole entry, the tested form may be a part): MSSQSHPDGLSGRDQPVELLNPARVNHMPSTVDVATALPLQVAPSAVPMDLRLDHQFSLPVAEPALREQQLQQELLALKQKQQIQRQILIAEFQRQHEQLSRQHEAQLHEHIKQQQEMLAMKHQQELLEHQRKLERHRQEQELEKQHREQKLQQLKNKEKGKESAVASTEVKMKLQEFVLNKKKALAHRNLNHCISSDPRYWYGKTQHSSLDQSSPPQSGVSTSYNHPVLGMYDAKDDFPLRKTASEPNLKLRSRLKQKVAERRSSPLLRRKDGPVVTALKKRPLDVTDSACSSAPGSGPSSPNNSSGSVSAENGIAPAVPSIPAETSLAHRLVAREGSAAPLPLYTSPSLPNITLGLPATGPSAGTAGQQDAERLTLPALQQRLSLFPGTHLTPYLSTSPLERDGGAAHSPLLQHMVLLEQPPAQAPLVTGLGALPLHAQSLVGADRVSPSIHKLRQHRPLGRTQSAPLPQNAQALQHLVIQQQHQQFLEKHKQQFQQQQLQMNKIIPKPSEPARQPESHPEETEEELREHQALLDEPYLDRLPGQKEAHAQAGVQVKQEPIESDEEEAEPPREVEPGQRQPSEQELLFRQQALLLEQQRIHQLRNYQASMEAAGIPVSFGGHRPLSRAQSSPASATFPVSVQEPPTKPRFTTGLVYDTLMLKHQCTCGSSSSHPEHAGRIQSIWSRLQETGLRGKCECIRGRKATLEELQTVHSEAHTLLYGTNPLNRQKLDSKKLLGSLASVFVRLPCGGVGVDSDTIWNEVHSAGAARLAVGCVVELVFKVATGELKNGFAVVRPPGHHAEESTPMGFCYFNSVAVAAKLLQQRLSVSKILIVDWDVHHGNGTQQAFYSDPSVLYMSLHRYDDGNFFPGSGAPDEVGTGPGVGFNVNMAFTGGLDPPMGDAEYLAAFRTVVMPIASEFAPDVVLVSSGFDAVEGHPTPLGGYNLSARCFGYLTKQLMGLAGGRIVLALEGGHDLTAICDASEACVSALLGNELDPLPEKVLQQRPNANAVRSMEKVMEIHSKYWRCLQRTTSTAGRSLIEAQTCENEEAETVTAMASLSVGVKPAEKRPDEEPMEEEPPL
For series [16], the target named is T1, Protein deacetylase HDAC6. Description: Inhibition of recombinant N-terminal GST-tagged human HDAC6 (1 to 1215 residues) expressed in baculovirus infected sf9 insect cells using p53 (379 to 382 residues) derived fluorogenic peptide RHKKAc as substrate preincubated for 5 to 10 mins followed by substrate addition and further incubated for 2 hrs by fluorescence assay.

The target in series [17] is Histone deacetylase 5 (Homo sapiens, UniProt Q9UQL6). As to the kind of experiment: Inhibition of recombinant human HDAC5 expressed in HEK293T/17 cells using Boc-Lys(TFA)-AMC as substrate preincubated for 10 mins followed by substrate addition and measured after 30 mins by fluorescence-based assay. The gist of the method:
as §3

Series [18] addresses T1, Protein deacetylase HDAC6. Description: Inhibition of recombinant human HDAC6 expressed in HEK293T/17 cells using Ac-GAK(Ac)-AMC as substrate preincubated for 10 mins followed by substrate addition and measured after 30 mins by fluorescence-based assay.
Series [19] has as its target T2, Histone deacetylase 1. Description: Inhibition of recombinant full length C-terminal His/FLAG tagged human HDAC1 (1 to 482 residues) expressed in baculovirus infected sf9 insect cells using p53 (379 to 382 residues) derived fluorogenic peptide RHKKAc as substrate preincubated for 5 to 10 mins followed by substrate addition and further incubated for 2 hrs by fluorescence assay.

The target in series [20] is T3, Histone deacetylase 11 (Homo sapiens, UniProt Q96DB2).
T3 sequence (Q96DB2 whole entry): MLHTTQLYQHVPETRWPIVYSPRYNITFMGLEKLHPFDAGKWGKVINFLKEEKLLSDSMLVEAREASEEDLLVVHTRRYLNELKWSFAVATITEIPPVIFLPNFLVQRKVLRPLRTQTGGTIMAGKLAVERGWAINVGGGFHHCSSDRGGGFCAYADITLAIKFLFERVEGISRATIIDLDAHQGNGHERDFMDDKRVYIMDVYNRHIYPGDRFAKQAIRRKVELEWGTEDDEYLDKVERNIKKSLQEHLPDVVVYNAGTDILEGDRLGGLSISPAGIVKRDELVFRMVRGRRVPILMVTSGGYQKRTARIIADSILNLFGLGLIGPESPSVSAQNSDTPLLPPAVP
As to the kind of experiment: Inhibition of recombinant human HDAC11 expressed in HEK293T/17 cells using Boc-Lys(TFA)-AMC as substrate preincubated for 10 mins followed by substrate addition and measured after 30 mins by fluorescence-based assay. Summed up: as §3

The target in series [21] is Histone deacetylase 9 (Homo sapiens, UniProt Q9UKV0). As to the kind of experiment: Inhibition of recombinant human HDAC9 expressed in HEK293T/17 cells using Boc-Lys(TFA)-AMC as substrate preincubated for 10 mins followed by substrate addition and measured after 30 mins by fluorescence-based assay. The gist of the method:
as §3

Series [22] has as its target T4, Histone deacetylase 8 (Homo sapiens, UniProt Q9BY41).
T4 sequence (Q9BY41 whole entry): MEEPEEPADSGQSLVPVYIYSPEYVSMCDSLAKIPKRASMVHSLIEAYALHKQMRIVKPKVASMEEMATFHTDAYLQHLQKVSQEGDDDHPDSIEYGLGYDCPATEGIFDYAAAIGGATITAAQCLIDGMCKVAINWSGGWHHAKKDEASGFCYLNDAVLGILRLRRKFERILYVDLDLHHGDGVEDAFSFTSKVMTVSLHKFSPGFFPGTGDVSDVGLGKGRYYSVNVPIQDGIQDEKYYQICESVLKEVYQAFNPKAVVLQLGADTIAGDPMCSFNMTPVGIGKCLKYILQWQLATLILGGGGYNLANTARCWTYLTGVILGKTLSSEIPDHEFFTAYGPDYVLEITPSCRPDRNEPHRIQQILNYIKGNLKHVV
Description: Inhibition of recombinant human HDAC8 expressed in HEK293T/17 cells using Boc-Lys(TFA)-AMC as substrate preincubated for 10 mins followed by substrate addition and measured after 30 mins by fluorescence-based assay. The gist of the method: as §3

T2 sequence (Q13547 whole entry): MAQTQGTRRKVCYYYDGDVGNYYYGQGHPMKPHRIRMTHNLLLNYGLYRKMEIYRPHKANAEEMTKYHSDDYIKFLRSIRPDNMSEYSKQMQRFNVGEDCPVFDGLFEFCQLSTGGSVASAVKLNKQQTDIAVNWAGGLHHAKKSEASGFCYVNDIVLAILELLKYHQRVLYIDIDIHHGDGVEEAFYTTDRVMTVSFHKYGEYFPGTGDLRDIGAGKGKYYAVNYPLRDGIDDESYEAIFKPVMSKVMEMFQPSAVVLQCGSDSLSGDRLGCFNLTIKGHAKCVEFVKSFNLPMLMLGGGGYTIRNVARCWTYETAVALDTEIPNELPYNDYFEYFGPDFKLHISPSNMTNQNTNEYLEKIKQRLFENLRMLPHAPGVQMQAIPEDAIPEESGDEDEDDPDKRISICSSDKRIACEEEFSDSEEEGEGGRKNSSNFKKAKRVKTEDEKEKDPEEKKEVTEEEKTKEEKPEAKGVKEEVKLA
Chain of Histone deacetylase 9 (Q9UKV0 whole entry): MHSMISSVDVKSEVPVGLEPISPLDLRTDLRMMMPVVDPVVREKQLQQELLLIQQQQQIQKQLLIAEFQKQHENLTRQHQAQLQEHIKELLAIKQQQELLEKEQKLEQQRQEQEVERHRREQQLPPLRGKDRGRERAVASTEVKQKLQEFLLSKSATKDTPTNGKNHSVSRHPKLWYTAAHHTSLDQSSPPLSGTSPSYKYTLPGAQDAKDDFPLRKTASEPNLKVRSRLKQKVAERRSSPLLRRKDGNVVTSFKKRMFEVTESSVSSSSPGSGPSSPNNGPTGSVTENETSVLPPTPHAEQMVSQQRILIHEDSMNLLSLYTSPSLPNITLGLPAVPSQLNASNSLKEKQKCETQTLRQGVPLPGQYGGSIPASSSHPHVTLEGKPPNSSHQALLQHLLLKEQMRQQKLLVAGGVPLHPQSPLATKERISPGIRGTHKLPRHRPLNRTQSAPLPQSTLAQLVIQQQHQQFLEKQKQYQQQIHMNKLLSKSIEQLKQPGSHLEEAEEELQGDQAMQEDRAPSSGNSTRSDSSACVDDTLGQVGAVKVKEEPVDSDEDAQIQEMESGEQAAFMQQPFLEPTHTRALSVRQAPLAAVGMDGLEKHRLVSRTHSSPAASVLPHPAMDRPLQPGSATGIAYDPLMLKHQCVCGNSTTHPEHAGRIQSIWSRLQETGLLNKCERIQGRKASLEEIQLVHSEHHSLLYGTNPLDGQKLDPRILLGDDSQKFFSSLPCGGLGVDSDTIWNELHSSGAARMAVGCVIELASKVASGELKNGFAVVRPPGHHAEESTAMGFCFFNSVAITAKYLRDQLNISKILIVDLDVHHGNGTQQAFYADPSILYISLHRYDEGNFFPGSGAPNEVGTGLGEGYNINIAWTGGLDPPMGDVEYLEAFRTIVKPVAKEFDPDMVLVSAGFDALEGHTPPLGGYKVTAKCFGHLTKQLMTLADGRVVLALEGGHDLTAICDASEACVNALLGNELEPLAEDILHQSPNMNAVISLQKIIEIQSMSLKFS
Chain of Histone deacetylase 5 (Q9UQL6 whole entry): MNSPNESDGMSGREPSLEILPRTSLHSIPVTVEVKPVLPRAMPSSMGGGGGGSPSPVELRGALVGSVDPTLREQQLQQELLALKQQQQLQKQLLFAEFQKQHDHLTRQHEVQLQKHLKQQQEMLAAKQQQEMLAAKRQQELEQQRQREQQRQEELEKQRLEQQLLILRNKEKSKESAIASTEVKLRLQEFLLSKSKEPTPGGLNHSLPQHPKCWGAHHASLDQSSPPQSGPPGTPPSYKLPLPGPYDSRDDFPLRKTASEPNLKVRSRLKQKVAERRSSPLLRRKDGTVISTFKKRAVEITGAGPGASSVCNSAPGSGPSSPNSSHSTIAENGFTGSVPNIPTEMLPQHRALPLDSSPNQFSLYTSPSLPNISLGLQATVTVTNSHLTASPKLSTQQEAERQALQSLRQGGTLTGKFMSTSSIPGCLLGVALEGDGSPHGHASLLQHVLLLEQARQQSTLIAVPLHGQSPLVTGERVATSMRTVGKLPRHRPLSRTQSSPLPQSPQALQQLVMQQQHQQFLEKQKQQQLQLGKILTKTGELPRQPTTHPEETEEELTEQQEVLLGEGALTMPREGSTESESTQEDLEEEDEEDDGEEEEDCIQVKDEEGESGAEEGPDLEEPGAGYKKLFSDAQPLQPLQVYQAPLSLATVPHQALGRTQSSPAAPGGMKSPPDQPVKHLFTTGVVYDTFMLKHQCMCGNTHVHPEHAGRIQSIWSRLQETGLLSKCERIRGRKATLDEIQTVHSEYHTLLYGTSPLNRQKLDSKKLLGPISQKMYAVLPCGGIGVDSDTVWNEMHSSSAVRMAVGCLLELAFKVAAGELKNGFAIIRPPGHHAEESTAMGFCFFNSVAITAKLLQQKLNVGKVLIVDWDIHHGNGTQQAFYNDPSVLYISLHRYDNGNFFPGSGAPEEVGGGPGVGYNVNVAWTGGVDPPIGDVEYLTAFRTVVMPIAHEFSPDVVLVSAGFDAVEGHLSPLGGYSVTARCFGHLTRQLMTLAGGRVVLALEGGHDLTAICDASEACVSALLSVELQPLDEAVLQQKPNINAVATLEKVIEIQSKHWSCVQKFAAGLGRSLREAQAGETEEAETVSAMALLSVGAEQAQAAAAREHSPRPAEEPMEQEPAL

Turning to `Cc1[nH]c2ccccc2c1CCNCc1ccc(/C=C/C(=O)NO)cc1` [PANOBINOSTAT], the Activity entry in series [1] and in [2] was “Toxic” each time.

Consider `CC(C)(C)OC(=O)Nc1ccc(-c2cc(C(=O)NCCc3cc(C(=O)NO)no3)no2)cc1`, for which the half-life (commonly the time in which the quantity being followed falls by half) was 16 min in [3] and 85 min in series [6]. Also, the Ratio IC50 in [4] amounted to 2820. Further, the Activity entry in series [5], in series [7], in series [8] and in series [9] was “Non-Toxic” throughout.

In the case of `O=C(NO)c1ccc(CNCc2csc3ccccc23)cc1`, the IC50 – broadly, the concentration that gives 50% inhibition – in [10] was found to be 14 nM; in series [12] it was 7500 nM. The Ratio IC50 in series [11] was found to be 535.

For `CN(Cc1ccc(C(=O)NO)cc1F)CC12CC3CC(CC(C3)C1)C2`, the IC50 in series [13] is over 1000 nM.

On to `O=C(NO)c1ccc(CNC(=O)c2ccc(Cl)c(Cl)c2)cc1`, for which the IC50 amounted to 34 nM in series [14]; 3530 nM in [15]; 28 nM in [16]; 3120 nM in series [17]; 2 nM in [18]; 200 nM in series [19]. Also, the values for the IC50 in [20], in [21] and in [22] were 1050 nM, 3070 nM and 920 nM, respectively.
